{"data": "Results pooled from the literature", "effect on": "enzyme activity", "action": "inhibitor", "BTK": "Tyrosine-protein kinase BTK (BTK, Homo sapiens, UniProt Q06187)", "note": "Lines come from different studies, so protocols differ."}
{"SMILES": "CN(C)C1CCN(CC#Cc2nn(C3CCCC3)c3nc(NCc4ccccc4)ncc23)C1 (stereo not drawn)", "target": "BTK", "technique": "FRET", "tested at": "0.1 µM", "inhibition [%]": 8}
{"SMILES": "CNC(=O)c1cc2c(Oc3ccc(NC(=O)C4(C(=O)Nc5ccc(F)cc5)CC4)cc3)ccnc2cc1OC", "target": "BTK", "technique": "radiometric", "tested at": "1 µM", "inhibition [%]": 94}
{"SMILES": "CNCc1ccc(-c2cc(-c3nc(-c4ccc(S(=O)(=O)C(C)C)cc4)cnc3N)on2)cc1", "target": "BTK", "tested at": "2 µM", "inhibition [%]": 6}
{"SMILES": "COc1cc2ncnc(Nc3ccc(Oc4ccccc4)c(C)c3C)c2cc1OC", "target": "BTK", "tested at": "1 µM", "inhibition [%]": 33}
{"SMILES": "CNC(=O)c1cc(Oc2ccc(NC(=O)Nc3ccc(Cl)c(C(F)(F)F)c3)cc2)ccn1", "target": "BTK", "tested at": "10 µM", "inhibition [%]": 43}
{"SMILES": "CN(c1ncccc1CNc1nc(Nc2ccc3c(c2)CC(=O)N3)ncc1C(F)(F)F)S(C)(=O)=O", "target": "BTK", "tested at": "1 µM", "inhibition [%]": 65}
{"SMILES": "Cc1ccc(Nc2nccc(N(C)c3ccc4c(C)n(C)nc4c3)n2)cc1S(N)(=O)=O", "target": "BTK", "tested at": "0.3 µM", "inhibition [%]": 12}
{"SMILES": "CC/C(=N\\NC(=O)NCc1cccc(O)c1)c1ccc(O)c(C)c1O", "target": "Tyrosine-protein kinase BTK (BTK, Homo sapiens, UniProt Q06187, C481S)", "tested at": "0.1 µM", "inhibition [%]": -1.8}
{"SMILES": "CCN(CC)CCNC(=O)c1c(C)[nH]c(/C=C2\\C(=O)Nc3ccc(F)cc32)c1C", "target": "BTK", "tested at": "0.3 µM", "inhibition [%]": 16}
{"SMILES": "CC#CC(=O)N1CCC[C@H]1c1nc(-c2ccc(C(=O)Nc3ccccn3)cc2)c2c(N)nccn12", "target": "BTK", "technique": "radiometric", "tested at": "0.1 µM", "inhibition [%]": 83}
{"SMILES": "COc1cc2nccc(Oc3ccc(NC(=O)c4c5n(n(-c6ccc(F)cc6)c4=O)CCCC5)cc3)c2cc1OC", "target": "BTK", "tested at": "0.1 µM", "inhibition [%]": -7}
{"SMILES": "CS(=O)(=O)Nc1cccc(-c2csc(NC(=O)CSc3nc4nccnc4c(=O)n3CCc3ccccc3)n2)c1", "target": "BTK", "tested at": "10 µM", "inhibition [%]": 3}
